The record followed here is ChEMBL document CHEMBL1287642, “Synthesis, antiviral activity and cytotoxicity evaluation of Schiff bases of some 2-phenyl quinazoline-4(3)H-ones” (Eur J Med Chem, 2010).

Values after ≈ are worked out from the molar mass of the structure shown.

Data set [1] can be described thus: Cytotoxicity against human HEL cells assessed as minimum concentration required to cause microscopically detectable alteration after 2 days. Type of data set: cell-based. Particulars: read-out: Activity; call rule not given here.
In data set [2] the test system is Human alphaherpesvirus 1. Nature of the data set: Antiviral activity against Herpes simplex virus-1 KOS infected in human HEL cells assessed as protection against virus-induced cytopathogenicity after 2 days. Type of data set: functional, organism-based. Conditions: Human alphaherpesvirus 1, KOS, 48 h. In general terms: Protection from cytopathic effect is a common read-out in antiviral testing.

The subject of a further data set is Human alphaherpesvirus 2. Nature of the data set: Antiviral activity against Herpes simplex virus-2 G infected in human HEL cells assessed as protection against virus-induced cytopathogenicity after 2 days. It is filed as functional, organism-based. Conditions: Human alphaherpesvirus 2, strain G, 48 h.
Data set [3] concerns Vesicular stomatitis virus. Nature of the data set: Antiviral activity against Vesicular stomatitis virus infected in human HEL cells assessed as protection against virus-induced cytopathogenicity after 2 days. Conditions: 48 h. It is filed as functional, organism-based.
Data set [4] has as its system Human alphaherpesvirus 1. Nature of the data set: Antiviral activity against acyclovir-resistant TK deficient Herpes simplex virus-1 KOS infected in human HEL cells assessed as protection against virus-induced cytopathogenicity after 2 days. Type of data set: functional, organism-based. Conditions: Human alphaherpesvirus 1, KOS, 48 h.
Data set [5] is described as follows: Cytotoxicity against african green monkey Vero cells assessed as minimum concentration required to cause microscopically detectable alteration after 2 days. Type of data set: cell-based. Conditions: chlorocebus sabaeus, read-out: Activity.
The test system of the next data set is Human respirovirus 3. Nature of the data set: Antiviral activity against Para influenza-3 virus infected in african green monkey Vero cells assessed as protection against virus-induced cytopathogenicity after 2 days. It is filed as functional, organism-based. Particulars: Human respirovirus 3, Vero, 48 h.
The subject of data set [6] is Mammalian orthoreovirus 1. Nature of the data set: Antiviral activity against Reovirus-1 infected in african green monkey Vero cells assessed as protection against virus-induced cytopathogenicity after 2 days. Type of data set: functional, organism-based. Particulars: Mammalian orthoreovirus 1, Vero, 48 h.
Another data set has as its system Sindbis virus. Nature of the data set: Antiviral activity against Sindbis virus infected in african green monkey Vero cells assessed as protection against virus-induced cytopathogenicity after 2 days. It is filed as functional, organism-based. Particulars: 48 h.
Data set [7] deals with Coxsackievirus B4. Nature of the data set: Antiviral activity against Coxsackie virus B4 infected in african green monkey Vero cells assessed as protection against virus-induced cytopathogenicity after 2 days. Type of data set: functional, organism-based. Conditions: Enterovirus B, 48 h.
The next data set deals with Punta Toro virus. Nature of the data set: Antiviral activity against Punta Toro virus infected in african green monkey Vero cells assessed as protection against virus-induced cytopathogenicity after 2 days. It is filed as functional, organism-based. Conditions: 48 h.
Data set [8] can be described thus: Cytotoxicity against cat CRFK cells by MTS assay. It is filed as cell-based, Felis catus. Particulars: crfk. An outline of the steps:
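In uninfected CRFK cells, the 50% cytotoxic concentration was derived from cell viability measured by the colorimetric formazan-based MTS assay.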

For data set [9], the system named is Feline infectious peritonitis virus. Nature of the data set: Antiviral activity against Feline coronavirus FIPV infected in cat CRFK cells assessed as protection against virus-induced cytopathogenicity after 2 days by MTS assay. Particulars: Alphacoronavirus 1, CRFK, 48 h. It is filed as functional, cell-based.
Another data set deals with Felid alphaherpesvirus 1. Nature of the data set: Antiviral activity against Feline herpes virus infected in cat CRFK cells assessed as protection against virus-induced cytopathogenicity after 2 days by MTS assay. Type of data set: functional, organism-based. Particulars: Felid alphaherpesvirus 1, CRFK, 48 h.
Data set [10] can be described thus: Cytotoxicity against human HeLa cells assessed as minimum concentration required to cause microscopically detectable alteration after 2 days. Type of data set: cell-based. Conditions: read-out: Activity.
Data set [11] has as its system Vesicular stomatitis virus. Nature of the data set: Antiviral activity against Vesicular stomatitis virus infected in human HeLa cells assessed as protection against virus-induced cytopathogenicity after 2 days. It is filed as functional, organism-based. Conditions: 48 h.
The test system of data set [12] is Coxsackievirus B4. Nature of the data set: Antiviral activity against Coxsackie virus B4 infected in human HeLa cells assessed as protection against virus-induced cytopathogenicity after 2 days. It is filed as functional, organism-based. Conditions: Enterovirus B, 48 h.
For data set [13], the system named is Respiratory syncytial virus. Nature of the data set: Antiviral activity against Respiratory syncytial virus infected in human HeLa cells assessed as protection against virus-induced cytopathogenicity after 2 days. It is filed as functional, organism-based. Particulars: 48 h.
A short description of data set [14]: Selectivity index, ratio of minimum concentration required to cause microscopically detectable alteration in human HEL cells to EC50 for Herpes simplex virus-1 KOS. Type of data set: toxicity, cell-based. Particulars: read-out: Selectivity Index. The procedure, abridged:
(§1)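 Cytotoxicity was taken as the concentration causing a microscopically detectable change in normal cell morphology (Vero or HEL). […] The selectivity index is the first divided by the second.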

Data set [15] in a line: Selectivity index, ratio of minimum concentration required to cause microscopically detectable alteration in human HEL cells to EC50 for Herpes simplex virus-2 G. It is filed as toxicity, cell-based. Conditions: read-out: Selectivity Index. The procedure, abridged:
as §1

Data set [16] is described as follows: Selectivity index, ratio of minimum concentration required to cause microscopically detectable alteration in human HEL cells to EC50 for acyclovir-resistant TK deficient Herpes simplex virus-1 KOS. Particulars: read-out: Selectivity Index. Type of data set: toxicity, cell-based. An outline of the steps:
as §1

The nature of data set [17]: Selectivity index, ratio of minimum concentration required to cause microscopically detectable alteration in human HEL cells to EC50 for acyclovir-resistant TK deficient Vaccina virus. Type of data set: toxicity, cell-based. Particulars: read-out: Selectivity Index. The procedure, abridged:
as §1

The subject of data set [18] is Influenza A virus. Nature of the data set: Antiviral activity against influenza A virus H1N1 infected in MDCK cells assessed as protection against virus-induced cytopathogenicity at 100 ug/ml after 2 days. Type of data set: functional, organism-based. An outline of the steps:
(§2)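 Infected MDCK cells were treated. […] N.A. means not active at the highest concentration tested or at a subtoxic concentration.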

Data set [19] has as its system Influenza A virus. Nature of the data set: Antiviral activity against Influenza A virus H3N2 infected in MDCK cells assessed as protection against virus-induced cytopathogenicity at 100 ug/ml after 2 days. It is filed as functional, organism-based. The procedure, abridged: as §2
Data set [20] deals with Influenza B virus. Nature of the data set: Antiviral activity against influenza B virus infected in MDCK cells assessed as protection against virus-induced cytopathogenicity at 100 ug/ml after 2 days. It is filed as functional, organism-based. An outline of the steps: as §2
The subject of a further data set is MDCK. Nature of the data set: (§3) Cytotoxicity against MDCK cells by MTS assay. Type of data set: cell-based, Canis lupus familiaris. Conditions: dog, mdck. The procedure, abridged: (§4)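 In Madin Darby canine kidney cells, the 50% cytotoxic concentration was derived from cell viability measured by the colorimetric formazan-based MTS assay.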
On the technique in general: Formazan colour is commonly taken as a measure of viable cells.

Data set [21] is described as follows: Cytotoxicity against MDCK cells assessed as minimum concentration required to cause microscopically detectable alteration after 2 days. Type of data set: cell-based, Canis lupus familiaris. Particulars: dog, read-out: Activity.
In data set [22] the test system is Influenza A virus. Nature of the data set: Antiviral activity against influenza A virus H1N1 infected in MDCK cells assessed as cell viability at 100 ug/ml after 2 days by MTS assay. Type of data set: functional, organism-based.
Data set [23] concerns Influenza A virus. Nature of the data set: Antiviral activity against Influenza A virus H3N2 infected in MDCK cells assessed as cell viability at 100 ug/ml after 2 days by MTS assay. Type of data set: functional, organism-based.
For data set [24], the system named is Influenza B virus. Nature of the data set: Antiviral activity against influenza B virus infected in MDCK cells assessed as cell viability at 100 ug/ml after 2 days by MTS assay. Type of data set: functional, organism-based.
Data set [25] is described as follows: as §3. It is filed as cell-based, Canis lupus familiaris. Particulars: dog, MDCK cells. An outline of the steps: as §4
The test system of data set [26] is Influenza B virus. Nature of the data set: Antiviral activity against influenza B virus infected in MDCK cells assessed as protection against virus-induced cytopathogenicity after 2 days. It is filed as functional, organism-based. An outline of the steps:
as §2

Data set [27] has as its system Influenza B virus. Nature of the data set: Antiviral activity against influenza B virus infected in MDCK cells assessed as cell viability after 2 days by MTS assay. Type of data set: functional, organism-based.

As a reminder, the EC50 is the concentration needed to bring the measured effect to its halfway point. One may read the CC50 as the concentration giving 50% cytotoxicity. In the case of `O=c1c2ccccc2nc(-c2ccccc2)n1/N=C/c1ccccc1`, the MCC at 48 h in data set [1] was greater than 100 µg/mL; in data set [5] it was 20 µg/mL; in [10] it was 20 µg/mL; in data set [21] it was 20 µg/mL. The EC50 in the data set with Human alphaherpesvirus 1 [2] is 7 µg/mL (≈ 21.5 µM); with Human alphaherpesvirus 2 it was 9 µg/mL (≈ 27.7 µM); in [3] it was greater than 100 µg/mL; in the data set on Human alphaherpesvirus 1 [4], 9 µg/mL (≈ 27.7 µM); in the data set with Human respirovirus 3 it was greater than 4 µg/mL; in [6] it was greater than 4 µg/mL. Moreover, the EC50 with Sindbis virus was greater than 4 µg/mL; in the data set on Coxsackievirus B4 [7], greater than 4 µg/mL; in the data set on Punta Toro virus, greater than 4 µg/mL; in data set [9] it was greater than 0.8 µg/mL; in the data set with Felid alphaherpesvirus 1, greater than 0.8 µg/mL; in [11], greater than 4 µg/mL. Moreover, the 50% effective concentration (EC50) is greater than 4 µg/mL with Coxsackievirus B4 [12]; greater than 4 µg/mL in [13]; “Not Active” with Influenza A virus [18]; “Not Active” in the data set with Influenza A virus [19]; “Not Active” with Influenza B virus [20]; “Not Active” in the data set with Influenza A virus [22]. Moreover, the EC50 entry in the data set with Influenza A virus [23] and with Influenza B virus [24] was “Not Active” each time. Moreover, the half-maximal cytotoxic concentration (CC50) in data set [8] turned out to be 3.7 µg/mL (≈ 11.4 µM); with MDCK, 15 µg/mL (≈ 46.1 µM). Besides, the selectivity ratio in data set [14] was determined as 14; in [15], 11; in data set [16], 11; in [17], 11.

For the compound `NC12CC3CC(CC(C3)C1)C2` [AMANTADINE], the CC50 in [25] is greater than 1000 µg/mL. In [21], the MCC at 48 h is greater than 1000 µg/mL. The EC50 result in the data set on Influenza B virus [26] and with Influenza B virus [27] was “Not Active” throughout.

As for `COc1ccc(/C=N/n2c(-c3ccccc3)nc3ccccc3c2=O)cc1`, the MCC at 48 h in [1] was greater than 100 µg/mL; in data set [5], 100 µg/mL; in data set [10] it was 20 µg/mL; in data set [21], 20 µg/mL. For the same compound, the EC50 was 9 µg/mL (≈ 25.3 µM) in the data set with Human alphaherpesvirus 1 [2]; 8 µg/mL (≈ 22.5 µM) in the data set on Human alphaherpesvirus 2; greater than 100 µg/mL in [3]; 9 µg/mL (≈ 25.3 µM) with Human alphaherpesvirus 1 [4]; greater than 20 µg/mL with Human respirovirus 3; greater than 20 µg/mL in data set [6]. The EC50 in the data set on Sindbis virus was greater than 20 µg/mL; in the data set on Coxsackievirus B4 [7], greater than 20 µg/mL; in the data set on Punta Toro virus, greater than 20 µg/mL; in data set [9], greater than 4 µg/mL; in the data set with Felid alphaherpesvirus 1 it was greater than 4 µg/mL; in [11], greater than 4 µg/mL. For the same compound, the EC50 in the data set on Coxsackievirus B4 [12] is greater than 4 µg/mL; in data set [13], greater than 4 µg/mL; in the data set with Influenza A virus [18] it was “Not Active”; in the data set on Influenza A virus [19], “Not Active”; in the data set on Influenza B virus [20] it was “Not Active”; in the data set with Influenza A virus [22], “Not Active”. The EC50 result in the data set on Influenza A virus [23] and with Influenza B virus [24] was “Not Active” each time. The figures for the CC50 (in data set [8]; with MDCK) were 13.7 µg/mL (≈ 38.5 µM) and 8.2 µg/mL (≈ 23.1 µM), respectively. In addition, the selectivity ratio in data set [14] worked out at 11; in data set [15], 13; in data set [16], 11; in data set [17], 11.
